From ChEMBL document CHEMBL4428098, “Facile synthesis of autophagonizer and evaluation of its activity to induce autophagic cell death in apoptosis-defective cell line” (Bioorg Med Chem Lett, 2016)
Activity calls are given as the source filed them. No cut-off for these calls is given here.

Tests used:
HeLa [1] = assay: Induction of autophagic cell death in human HeLa cells at 8 uM after 24 hrs by MTT assay relative to control; assay type: functional
How it was run: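 HeLa cells exposed 24 h to compound at graded concentrations with DMSO vehicle control; viability read by MTT assay and viable cell number normalized against DMSO-treated cells to give percent viable cells.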

MEF [2] = assay: Induction of autophagy in Bax/Bak double knockout MEF assessed as accumulation of acidic vacuoles at 2 to 4 uM after 15 hrs by MDC/Hoechst 33342 staining based fluorescence assay; assay type: functional, cell-based; details: Mus musculus
How it was run: (§1)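 Wild-type and Bax/Bak double-knockout MEFs treated 15 h at the indicated concentrations alongside DMSO vehicle. Stained with Cyto-ID reagent (green) for autophagosomes and MDC (blue) for acidic vacuoles, then imaged.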

MEF [3] = assay: Induction of autophagy in wild-type MEF assessed as autophagosome formation at 2 to 4 uM after 15 hrs by Cyto-ID reagent/ Hoechst 33342 staining based fluorescence assay; assay type: functional, cell-based; details: Mus musculus; how it was run: as §1
MEF [4] = assay: Induction of autophagic cell death in Bax/Bak double knockout MEF after 15 hrs by MTT assay; details: Mus musculus
MEF [5] = assay: Induction of autophagy in Bax/Bak double knockout MEF assessed as conversion of LC3-1 to LC3-2 at 2.5 to 5 uM after 15 hrs by Western blot analysis; assay type: functional, cell-based; details: Mus musculus
How it was run: (§2)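 Wild-type and Bax/Bak double-knockout MEFs treated 15 h at the indicated concentrations with DMSO vehicle control. LC3-I to LC3-II conversion assessed by immunoblot.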

HeLa [6] = assay: Induction of autophagy in human HeLa cells assessed as accumulation of acidic vacuoles after 24 hrs by MDC/Hoechst 33342 staining based fluorescence assay; assay type: functional, cell-based
How it was run: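 HeLa cells exposed 24 h over a dose range with DMSO vehicle control, then stained with MDC for acidic vacuoles. Fluorescence read at 335/512 nm (Ex/Em) and normalized to viable cell number from a parallel MTT assay. Per-cell signal expressed relative to DMSO-treated cells as fold intensity. Sigmoidal dose–response curve fitted.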

MEF [7] = assay: Induction of autophagy in wild-type MEF assessed as conversion of LC3-1 to LC3-2 at 2.5 to 5 uM after 15 hrs by Western blot analysis; assay type: functional, cell-based; details: Mus musculus; how it was run: as §2
HeLa [8] = assay: Induction of autophagy in human HeLa cells assessed as autophagosome formation after 24 hrs by Cyto-ID reagent/ Hoechst 33342 staining based fluorescence assay; assay type: functional, cell-based
How it was run: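 HeLa cells treated 24 h at various doses, DMSO as vehicle control. Stained with Hoechst 33342 and green Cyto-ID reagent and imaged under DAPI and GFP filters. Plate read at 340/480 nm (Hoechst) and 480/539 nm (Cyto-ID) Ex/Em. Cyto-ID fluorescence per cell taken relative to DMSO-treated cells, and a sigmoidal dose–response curve constructed.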

MEF [9] = assay: Induction of autophagy in wild-type MEF assessed as accumulation of acidic vacuoles at 2 to 4 uM after 15 hrs by MDC/Hoechst 33342 staining based fluorescence assay; assay type: functional, cell-based; details: Mus musculus; how it was run: as §1
HeLa [10] = assay: Induction of autophagy in human HeLa cells assessed as accumulation of LC3-2 at 2.5 to 5 uM after 24 hrs by Western blot analysis; assay type: functional, cell-based
How it was run: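 Immunoblot of HeLa lysates for LC3-I to LC3-II conversion after 24 h treatment, with DMSO vehicle control and actin probed as reference.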

MEF [11] = assay: Induction of autophagic cell death in wild-type MEF after 15 hrs by MTT assay; details: Mus musculus
MEF [12] = assay: Induction of autophagy in Bax/Bak double knockout MEF assessed as autophagosome formation at 2 to 4 uM after 15 hrs by Cyto-ID reagent/ Hoechst 33342 staining based fluorescence assay; assay type: functional, cell-based; details: Mus musculus; how it was run: as §1
HeLa [13] = assay: Induction of autophagic cell death in human HeLa cells after 24 hrs by MTT assay; assay type: functional, cell-based
How it was run: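 MTT viability assay in HeLa cells after 24 h treatment over a log concentration range, with DMSO vehicle control. Viable cells normalized to DMSO-treated cells as percent viability. EC50 estimated from a sigmoidal dose–response curve.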

HeLa [14] = assay: Induction of autophagy in human HeLa cells assessed as acidic vacuoles at 3 to 25 uM after 24 hrs by MDC/Hoechst 33342 staining based fluorescence assay; assay type: functional, cell-based
How it was run: (§3)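 Acidic vacuoles in HeLa cells after 24 h exposure, with DMSO vehicle control. Cells stained with MDC and imaged under the DAPI filter.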

HeLa [15] = assay: Induction of autophagy in human HeLa cells assessed as accumulation of acidic vacuoles at 3 and 25 uM after 24 hrs by MDC/Hoechst 33342 staining based fluorescence assay; assay type: functional, cell-based; how it was run: as §3

With `O=C(NCCN1CCCC1)c1coc(CSc2nc3sc4c(c3c(=O)n2Cc2ccccc2)CCCC4)n1` the “fold change (FC)” value (HeLa [1]) was 5, the Activity (MEF [2]) was “Active” and the Activity (MEF [3]) was “Active”. For the same compound, the EC50 (MEF [4]) was 2.2 µM, the Activity (MEF [5]) was “Active” and the EC50 (HeLa [6]) was 1.3 µM. The Activity (MEF [7]) was “Active”, the Activity (HeLa [8]) was “Dose-dependent effect” and the EC50 (HeLa [8]) was 3.5 µM. The Activity (MEF [9]) was “Active”, the Activity (HeLa [10]) was “Active” and the EC50 (MEF [11]) was 2.1 µM. For the same compound, the Activity (MEF [12]) was “Active” and the EC50 (HeLa [13]) was 3.5 µM.
In the case of `O=C(NCCC1CCCC1)c1coc(CSc2nc3sc4c(c3c(=O)n2Cc2ccccc2)CCCC4)n1`, the Activity (MEF [2]) is reported as “inactive”, the Activity (MEF [3]) is reported as “inactive” and the EC50 (MEF [4]) is reported as 24.2 µM. For the same compound, the Activity (MEF [5]) was “inactive”, the Activity (MEF [7]) was “inactive” and the Activity (HeLa [14]) was “inactive”. The Activity (MEF [9]) was “inactive”, the EC50 (MEF [11]) was 28.6 µM and the Activity (MEF [12]) was “inactive”. For the same compound, the EC50 (HeLa [13]) was 25 µM and the Activity (HeLa [15]) was “inactive”.
